Reference: ChEMBL document CHEMBL1122599, “Antiinflammatory activity of 5,6-diaryl-2,3-dihydroimidazo[2,1-b]thiazoles. Isomeric 4-pyridyl and 4-substituted phenyl derivatives” (1984)

Assays:
[1] = test system: Rattus norvegicus; assay: Adjuvant arthritic activity in rat uninjected leg on day 16 tested at 50 mg/kg perorally; assay type: functional; settings: 384 h, route oral
Outline: (§1)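 Rats received oral doses daily from the day of adjuvant injection for 17 days, skipping days 4, 5, 11 and 12. Leg volumes were compared with those of an arthritic vehicle-control group. Significance was judged by Student's t test.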

[2] = test system: Rattus norvegicus; assay: Adjuvant arthritic activity in rat injected leg on day 16 tested at 50 mg/kg perorally; assay type: functional; settings: 384 h, route oral; outline: as §1
[3] = test system: Mus musculus; assay: Cutaneous oxazolone induced contact sensitivity in mouse and percent stimulation in right hind paw was determined at a dose 25 mg/kg perorally; settings: route oral
[4] = test system: Rattus norvegicus; assay: Adjuvant arthritic activity in rat injected leg on day 3 tested at 50 mg/kg perorally; assay type: functional; settings: 72 h, route oral; outline: as §1
[5] = test system: Rattus norvegicus; assay: Adjuvant arthritic activity in rat injected leg on day 3 tested at 50 mg/kg perorally.; assay type: functional; settings: 72 h, route oral; outline: as §1
[6] = test system: Mus musculus; assay: Cutaneous oxazolone induced contact sensitivity in mouse and percent stimulation in right hind paw was determined at a dose 25 mg/kg perorally.; settings: route oral
[7] = test system: Rattus norvegicus; assay: Adjuvant arthritic activity in rat uninjected leg on day 16 tested at 50 mg/kg perorally.; assay type: functional; settings: 384 h, route oral; outline: as §1
[8] = test system: Rattus norvegicus; assay: Adjuvant arthritic activity in rat injected leg on day 16 tested at 50 mg/kg perorally.; assay type: functional; settings: 384 h, route oral; outline: as §1
[9] = test system: Rattus norvegicus; assay: Adjuvant arthritic activity in rat injected leg on day 16 tested at 20 mg/kg perorally.; assay type: functional; settings: 384 h, route oral; outline: as §1
[10] = test system: Mus musculus; assay: Cutaneous oxazolone induced contact sensitivity in mouse and percent stimulation in right hind paw was determined at a dose 20 mg/kg perorally; settings: route oral
[11] = test system: Rattus norvegicus; assay: Adjuvant arthritic activity in rat uninjected leg on day 16 tested at 20 mg/kg perorally.; assay type: functional; settings: 384 h, route oral; outline: as §1

| SMILES | inhibition in vivo at 50 mg/kg [1] [%] | inhibition in vivo at 50 mg/kg [2] [%] | Stimulation [3] [%] | inhibition in vivo at 50 mg/kg [4] [%] | inhibition in vivo at 50 mg/kg [5] [%] | Stimulation [6] [%] | inhibition in vivo at 50 mg/kg [7] [%] | inhibition in vivo at 50 mg/kg [8] [%] | inhibition in vivo at 20 mg/kg [9] [%] | Stimulation [10] [%] | inhibition in vivo at 20 mg/kg [11] [%] |
| --- | --- | --- | --- | --- | --- | --- | --- | --- | --- | --- | --- |
| CSc1ccc(-c2nc3n(c2-c2ccncc2)CCS3)cc1 | 16 | 12 | 19 | 16 | – | – | – | – | – | – | – |
| c1cc(-c2nc3n(c2-c2ccncc2)CCS3)ccn1 | -3 | 7 | – | – | -4 | – | – | – | – | – | – |
| Fc1ccc(-c2c(-c3ccncc3)nc3n2CCS3)cc1 | -9 | 4 | 15 | -2 | – | – | – | – | – | – | – |
| COc1ccc(-c2nc3n(c2-c2ccc(OC)cc2)CCS3)cc1 | – | – | – | – | 25 | 194 | 29 | 36 | – | – | – |
| Fc1ccc(-c2nc3n(c2-c2ccncc2)CCS3)cc1 | – | – | – | 27 | – | 69 | 44 | 38 | – | – | – |
| CSc1ccc(-c2c(-c3ccncc3)nc3n2CCS3)cc1 | – | 8 | 19 | 7 | – | – | -18 | – | – | – | – |
| COc1ccc(-c2c(-c3ccncc3)nc3n2CCS3)cc1 | – | 1 | 42 | 0 | – | – | -37 | – | – | – | – |
| COc1ccc(-c2nc3n(c2-c2ccncc2)CCS3)cc1 | 21 | 20 | 59 | 15 | – | – | – | – | – | – | – |
| c1ccc([C@H]2CN3CCSC3=N2)cc1 [LEVAMISOLE] | 1 | -2 | 230 | 0 | – | – | – | – | – | – | – |
| C[C@]12C=CC(=O)C=C1CC[C@@H]1[C@@H]2[C@@H](O)C[C@@]2(C)[C@H]1CC[C@]2(O)C(=O)CO [PREDNISOLONE] | – | – | – | 28 | – | – | – | – | 42 | -12 | 54 |
